Measured values taken from the EternaBench riboswitch data.

Tested on: MS2 coat protein
Experiment: apparent Kd, MS2 coat protein; higher = weaker binding; RNA-MaP array; FMN 200 µM where present
Method in brief: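 In 100 mM Tris-HCl pH 7.5, 80 mM KCl, 4 mM MgCl2, BSA, DTT, yeast tRNA and Tween-20, SNAP-549-labelled MS2 coat protein was titrated from 0.7 or 1.5 nM, doubling to 3 µM, over designs transcribed by stalled E. coli RNA polymerase on Illumina sequencing-chip clusters. This was done first without ligand, then with ligand held constant. After green signal was normalised to red-channel RNA signal and control-cluster median Fmax, the apparent Kd was taken as the median of filtered per-cluster binding-curve fits.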

[1] = designed as: OFF switch for flavin mononucleotide, no ligand
[2] = ligand present: flavin mononucleotide, designed as: OFF switch for flavin mononucleotide
[3] = designed as: ON switch for flavin mononucleotide, no ligand
[4] = ligand present: flavin mononucleotide, designed as: ON switch for flavin mononucleotide

Sequence	apparent Kd [1]	apparent Kd [2]	apparent Kd [3]	apparent Kd [4]
AGGAGGUCAGGAUAUGCUGCUCGUCACUUGCGUGAUGAGUAGCAGAAGGGACAUGAGGAUCACCCAUGUAAAUA	48.7 nM	86.7 nM		
GCCUCAGAAUUAAUUGUGAGAAGCAGAAGGCUAUAUCUUAUGUUAGACAUGAGGAUCACCCAUGUAGAGGAUAUGCUGUUACAG	7.84 nM	12 nM		
CUUAUGUGAGGAUAUCAGUAGUAAAAAAAUAAAAUUACUACUGAGAAGGCACAUGAGGAUCACCCAUGUUCCUC	115 nM	429 nM		
CGCUACGUUUCGUAGCAGUGUCAUCGAGAAGGCCCUGACAUGAGGAUCACCCAUGUUAAAACAUGGGAGGAUAUCGAUGAUACA			11.7 nM	4.87 nM
GAUAUGGGAGGAUAUGCAUAGAUAAAGAAACAUGUUCAACCACAUGAGGAUCACCCAUGUAGAAGGCCCAUAUC	31.9 nM	147 nM		
UUAUUAUAUGUAGGAUAUGCAUAUUAUUAUUAUGCAGAAGGACAUGAGGAUCACCCAUGUAUAUUGUUAUUAUAUAUUAUAUAU	25.5 nM	37 nM		
AAUAACAGAGGAUAUACUAUUUUAUGUGUUUGUUAUUUUGAACAUGAGGAUCACCCAUGUAGAAGGCUGAAUAA	25 nM	27.2 nM		
UUUAUAAAGGUAGGAUAUUGUAUUAUAAUUAAAUAAGAAGGAUCUCACAUGAGGAUCACCCAUGUAAGAGGAUCACCCAUGUAU	8.68 nM	9.25 nM		
UUUUUGUCAGGAUAUCAAAAGUACUACUUCGGUAGUACUUUUGAGAAGGGACAUGAGGAUCACCCAUGUAGUUU	61.4 nM	285 nM		
AAAAAACAUGAGGAUCACCCAUGUAAGGAUAUGACUUAAAUAAAGAAAGAAGAAAUAGUCAGAAGGUACAAAUA	45.3 nM	51.1 nM		
UAGAAAGAUUAAUAUGAUUACAUGAGGAUCACCCAUGUAUAUAAGGAUAUCGACGUCAAUGACGUCGAGAAGGUAUAUACAUAA	66.3 nM	198 nM		
CCCUCACAUGAGGAUCACCCAUGUCCUAGCAGGUCAGGAUAUAGCCCGCAUCCGCUGCGGCUAGAAGGGACAGCUG			244 nM	105 nM
CGUAUGUCAGGAUAUGUGUAUGCCGGUCAGGGCGAGCGGCAGCAGAAGGGACAUGAGGAUCACCCAUGUUCGGG	59.6 nM	116 nM		
GAAGCACGCAUUAACAUGAGGAUCACCCAUGUGAAAACACGUGAGGAUAUGGAUCUGAAGAAGAUCCAGAAGGCACCGUGCUAA			5.44 nM	4.78 nM
UCUAUGUAGAUUCGUCAAUACAGUUAGGAUAUGAGAUACAUGAGGAUCACCCAUGUGCAUGUGGAUUAGAAGGAACAAUUAACU	93.4 nM	69.8 nM		
ACAUGAUAUGUAGGAUAUCACAUUAAUUGAUUAAUAUAUGAAUAUAGAAUUUGAGAAGGACAUUUACAUGAGGAUCACCCAUGU	15.7 nM	10.8 nM		
CUUCUUGGGCAAGGAUAUCCUGUGCGGUUCCGGCUCGUGUCUGUCACAUGAGGAUCACCCAUGUGGGAGAAGGUGCCUGCGGUC	6.15 nM	6.79 nM		
GCCAACGCAUGAGGAUAUGCUCCCGUUUCGGGAGCAGAAGGCAUGUCAUAAGACAUGAGGAUCACCCAUGUAGUCAAGAUGGCA			291 nM	16.7 nM
AAAAAGGCAGGAUAUACAAAAAAAAAAAAAAAAAAGGAGGGACAUGAGGAUCACCCAUGUAGAAGGGCCAAAAA	66.5 nM	134 nM		
GUGGUCAGACAUGAGGAUCACCCAUGUGGAAUAAAUAACACACAGGAUAUCUAAUAUAAAAUAUAAGAGAAGGGUGGAUUGGUG			273 nM	182 nM
UUUAAGCUCACAUGAGGAUCACCCAUGUCCGUUCGCCCGGACAGAAGGCACCCAUGACAAUGCGGUGAGGAUAUGUCAGCAAGG			120 nM	13.1 nM
